Test results as given in ChEMBL document CHEMBL1145833, “Studies on the synthesis and biological properties of non-carrier-added [(125)I and (131)I]-labeled arylalkylidenebisphosphonates: potent bone-seekers for diagnosis and therapy of malignant osseous lesions” (J Med Chem, 2003).

Columns and labels:
Settings in all cases: in vivo
Mus musculus [1] = organism: Mus musculus; experiment: Distribution of compound in liver tissue of mice after 5 hr injection time was determined; assay type: ADME, organism-based
Procedure, shortened: (§1)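 Healthy athymic nude mice (balb/c nu/nu, 20–25 g, both sexes) received 50–400 KBq radioiodinated bisphosphonate in 100 µL phosphate buffer pH 6–7 by tail-vein injection. Three animals were sacrificed per time point. Tissues were excised, weighed and gamma-counted. Values are % injected dose per gram tissue, mean ± 1 SD, n = 3.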

Rattus norvegicus [2] = organism: Rattus norvegicus; experiment: Distribution of compound in liver tissue of rats after 24 hr injection time was determined; assay type: ADME, organism-based
Procedure, shortened: (§2)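 Healthy congenitally athymic nude rats (Han rnu/rnu Rowett, 60 g, both sexes) received 0.4 MBq radioiodinated bisphosphonate in 200 µL phosphate buffer pH 7 via tail vein. Three rats were sacrificed 24 h post-injection. Excised organs were weighed and gamma-counted. Values are % injected dose per gram tissue, mean ± 1 SD of three rats.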

Rattus norvegicus [3] = organism: Rattus norvegicus; experiment: Distribution of compound in lung tissue of rats after 24 hr injection time was determined; assay type: ADME, organism-based; procedure, shortened: as §2
Mus musculus [4] = organism: Mus musculus; experiment: Distribution of compound in lungs tissue of mice after 0.5 h injection time was determined; assay type: ADME, organism-based, Lung; procedure, shortened: as §1
Mus musculus [5] = organism: Mus musculus; experiment: Distribution of compound in lungs tissue of mice after 2 hr injection time was determined; assay type: ADME, organism-based, Lung; procedure, shortened: as §1
Mus musculus [6] = organism: Mus musculus; experiment: Distribution of compound in lungs tissue of mice after 24 hr injection time was determined; assay type: ADME, organism-based, Lung; procedure, shortened: as §1
Mus musculus [7] = organism: Mus musculus; experiment: Distribution of compound in lungs tissue of mice after 5 hr injection time was determined; assay type: ADME, organism-based, Lung; procedure, shortened: as §1
Mus musculus [8] = organism: Mus musculus; experiment: Distribution of compound in skull tissue of mice after 0.5 hr injection time was determined; assay type: ADME, organism-based; procedure, shortened: as §1
Mus musculus [9] = organism: Mus musculus; experiment: Distribution of compound in skull tissue of mice after 2 hr injection time was determined; assay type: ADME, organism-based; procedure, shortened: as §1
Mus musculus [10] = organism: Mus musculus; experiment: Distribution of compound in skull tissue of mice after 24 hr injection time was determined; assay type: ADME, organism-based; procedure, shortened: as §1
Mus musculus [11] = organism: Mus musculus; experiment: Distribution of compound in skull tissue of mice after 5 h injection time was determined; assay type: ADME, organism-based; procedure, shortened: as §1
Rattus norvegicus [12] = organism: Rattus norvegicus; experiment: Distribution of compound in skull tissue of rats after 24 hr injection time was determined; assay type: ADME, organism-based; procedure, shortened: as §2
Mus musculus [13] = organism: Mus musculus; experiment: Distribution of compound in spleen tissue of mice after 0.5 hr injection time was determined; assay type: ADME, organism-based; procedure, shortened: as §1
Mus musculus [14] = organism: Mus musculus; experiment: Distribution of compound in kidneys tissue of mice after 0.5 hr injection time was determined; assay type: ADME, organism-based, Kidney; procedure, shortened: as §1
Mus musculus [15] = organism: Mus musculus; experiment: Distribution of compound in kidneys tissue of mice after 2 hr injection time was determined; assay type: ADME, organism-based, Kidney; procedure, shortened: as §1
Mus musculus [16] = organism: Mus musculus; experiment: Distribution of compound in kidneys tissue of mice after 24 hr injection time was determined; assay type: ADME, organism-based, Kidney; procedure, shortened: as §1
Mus musculus [17] = organism: Mus musculus; experiment: Distribution of compound in kidneys tissue of mice after 5 hr injection time was determined; assay type: ADME, organism-based, Kidney; procedure, shortened: as §1
Mus musculus [18] = organism: Mus musculus; experiment: Distribution of compound in liver tissue of mice after 0.5 hr injection time was determined; assay type: ADME, organism-based; procedure, shortened: as §1
Mus musculus [19] = organism: Mus musculus; experiment: Distribution of compound in liver tissue of mice after 24 hr injection time was determined; assay type: ADME, organism-based; procedure, shortened: as §1
Mus musculus [20] = organism: Mus musculus; experiment: Distribution of compound in heart tissue of mice after 2 hr injection time was determined; assay type: ADME, organism-based; procedure, shortened: as §1
Mus musculus [21] = organism: Mus musculus; experiment: Distribution of compound in heart tissue of mice after 24 hr injection time was determined; assay type: ADME, organism-based; procedure, shortened: as §1
Mus musculus [22] = organism: Mus musculus; experiment: Distribution of compound in heart tissue of mice after 5 hr injection time was determined; assay type: ADME, organism-based; procedure, shortened: as §1
Rattus norvegicus [23] = organism: Rattus norvegicus; experiment: Distribution of compound in heart tissue of rats after 24 hr injection time was determined; assay type: ADME, organism-based; procedure, shortened: as §2
Mus musculus [24] = organism: Mus musculus; experiment: Distribution of compound in intestine tissue of mice after 0.5 hr injection time was determined; assay type: ADME, organism-based; procedure, shortened: as §1
Mus musculus [25] = organism: Mus musculus; experiment: Distribution of compound in intestine tissue of mice after 2 hr injection time was determined; assay type: ADME, organism-based; procedure, shortened: as §1
Mus musculus [26] = organism: Mus musculus; experiment: Distribution of compound in intestine tissue of mice after 24 hr injection time was determined; assay type: ADME, organism-based; procedure, shortened: as §1
Mus musculus [27] = organism: Mus musculus; experiment: Distribution of compound in intestine tissue of mice after 5 hr injection time was determined; assay type: ADME, organism-based; procedure, shortened: as §1
Rattus norvegicus [28] = organism: Rattus norvegicus; experiment: Distribution of compound in intestine tissue of rats after 24 hr injection time was determined; assay type: ADME, organism-based; procedure, shortened: as §2
Rattus norvegicus [29] = organism: Rattus norvegicus; experiment: Distribution of compound in kidney tissue of rats after 24 hr injection time was determined; assay type: ADME, organism-based; procedure, shortened: as §2
Mus musculus [30] = organism: Mus musculus; experiment: Distribution of compound in spleen tissue of mice after 2 hr injection time was determined; assay type: ADME, organism-based; procedure, shortened: as §1
Mus musculus [31] = organism: Mus musculus; experiment: Distribution of compound in spleen tissue of mice after 24 hr injection time was determined; assay type: ADME, organism-based; procedure, shortened: as §1
Mus musculus [32] = organism: Mus musculus; experiment: Distribution of compound in spleen tissue of mice after 5 h injection time was determined; assay type: ADME, organism-based; procedure, shortened: as §1
Rattus norvegicus [33] = organism: Rattus norvegicus; experiment: Distribution of compound in spleen tissue of rats after 24 hr injection time was determined; assay type: ADME, organism-based; procedure, shortened: as §2
Mus musculus [34] = organism: Mus musculus; experiment: Distribution of compound in stomach tissue of mice after 0.5 hr injection time was determined; assay type: ADME, organism-based; procedure, shortened: as §1
Mus musculus [35] = organism: Mus musculus; experiment: Distribution of compound in stomach tissue of mice after 2 hr injection time was determined; assay type: ADME, organism-based; procedure, shortened: as §1
Mus musculus [36] = organism: Mus musculus; experiment: Distribution of compound in stomach tissue of mice after 24 hr injection time was determined; assay type: ADME, organism-based; procedure, shortened: as §1
Mus musculus [37] = organism: Mus musculus; experiment: Distribution of compound in stomach tissue of mice after 5 hr injection time was determined; assay type: ADME, organism-based; procedure, shortened: as §1
Rattus norvegicus [38] = organism: Rattus norvegicus; experiment: Distribution of compound in stomach tissue of rats after 24 hr injection time was determined; assay type: ADME, organism-based; procedure, shortened: as §2
Mus musculus [39] = organism: Mus musculus; experiment: Distribution of compound in thyroid tissue of mice after 0.5 hr injection time was determined; assay type: ADME, organism-based, Thyroid gland
Procedure, shortened: (§3)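 Healthy athymic nude balb/c nu/nu mice (20–25 g) received 50–400 KBq radioiodinated bisphosphonate in 100 μL phosphate buffer, pH 6–7, by tail-vein injection. Three animals were sacrificed per time point. Thyroid-containing tissue was excised, weighed and gamma-counted. Values are % of injected dose, mean ± 1 SD of three mice.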

Mus musculus [40] = organism: Mus musculus; experiment: Distribution of compound in thyroid tissue of mice after 2 hr injection time was determined; assay type: ADME, organism-based, Thyroid gland; procedure, shortened: as §3
Mus musculus [41] = organism: Mus musculus; experiment: Distribution of compound in thyroid tissue of mice after 24 h injection time was determined; assay type: ADME, organism-based, Thyroid gland; procedure, shortened: as §3
Mus musculus [42] = organism: Mus musculus; experiment: Distribution of compound in thyroid tissue of mice after 5 h injection time was determined; assay type: ADME, organism-based, Thyroid gland; procedure, shortened: as §3
Rattus norvegicus [43] = organism: Rattus norvegicus; experiment: Distribution of compound in thyroid tissue of rats after 24 hr injection time was determined; assay type: ADME, organism-based, Thyroid gland
Procedure, shortened: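 Healthy congenitally athymic nude rats (Han rnu/rnu Rowett, 60 g) received 0.4 MBq radioiodinated bisphosphonate in 200 μL phosphate buffer, pH 7, by tail-vein injection. Three rats were sacrificed 24 h after injection. Thyroid-containing tissue was excised, weighed and gamma-counted. Values are % of injected dose, mean ± 1 SD of three rats.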

Mus musculus [44] = organism: Mus musculus; experiment: Distribution of compound in blood tissue of mice after 0.5 hr injection time was determined; assay type: ADME, organism-based; procedure, shortened: as §1
Mus musculus [45] = organism: Mus musculus; experiment: Distribution of compound in blood tissue of mice after 2 hr injection time was determined; assay type: ADME, organism-based; procedure, shortened: as §1
Mus musculus [46] = organism: Mus musculus; experiment: Distribution of compound in blood tissue of mice after 24 hr injection time was determined; assay type: ADME, organism-based; procedure, shortened: as §1
Mus musculus [47] = organism: Mus musculus; experiment: Distribution of compound in blood tissue of mice after 5 h injection time was determined; assay type: ADME, organism-based; procedure, shortened: as §1
Rattus norvegicus [48] = organism: Rattus norvegicus; experiment: Distribution of compound in blood tissue of rats after 24 hr injection time was determined; assay type: ADME, organism-based; procedure, shortened: as §2
Mus musculus [49] = organism: Mus musculus; experiment: Distribution of compound in femur tissue of mice after 0.5 hr injection time was determined; assay type: ADME, organism-based; procedure, shortened: as §1
Mus musculus [50] = organism: Mus musculus; experiment: Distribution of compound in femur tissue of mice after 2 hr injection time was determined; assay type: ADME, organism-based; procedure, shortened: as §1
Mus musculus [51] = organism: Mus musculus; experiment: Distribution of compound in femur tissue of mice after 24 hr injection time was determined; assay type: ADME, organism-based; procedure, shortened: as §1
Mus musculus [52] = organism: Mus musculus; experiment: Distribution of compound in femur tissue of mice after 5 hr injection time was determined; assay type: ADME, organism-based; procedure, shortened: as §1
Rattus norvegicus [53] = organism: Rattus norvegicus; experiment: Distribution of compound in femur tissue of rats after 24 h injection time was determined; assay type: ADME, organism-based; procedure, shortened: as §2
Mus musculus [54] = organism: Mus musculus; experiment: Distribution of compound in heart tissue of mice after 0.5 hr injection time was determined; assay type: ADME, organism-based; procedure, shortened: as §1
Mus musculus [55] = organism: Mus musculus; experiment: Distribution of compound in liver tissue of mice after 2 h injection time was determined; assay type: ADME, organism-based; procedure, shortened: as §1

Injected (Mus musculus [1]): 2.51%
Injected (Rattus norvegicus [2]): 0.18%
Injected (Rattus norvegicus [3]): 0.05%
Injected (Mus musculus [4]): 5.41%
Injected (Mus musculus [5]): 1.2%
Injected (Mus musculus [6]): 0.54%
Injected (Mus musculus [7]): 0.61%
Injected (Mus musculus [8]): 24.61%
Injected (Mus musculus [9]): 26.49%
Injected (Mus musculus [10]): 21.34%
Injected (Mus musculus [11]): 19.14%
Injected (Rattus norvegicus [12]): 5.84%
Injected (Mus musculus [13]): 2.02%
Injected (Mus musculus [14]): 18.64%
Injected (Mus musculus [15]): 13.3%
Injected (Mus musculus [16]): 5.16%
Injected (Mus musculus [17]): 7.17%
Injected (Mus musculus [18]): 3.88%
Injected (Mus musculus [19]): 2.27%
Injected (Mus musculus [20]): 0.82%
Injected (Mus musculus [21]): 0.18%
Injected (Mus musculus [22]): 0.4%
Injected (Rattus norvegicus [23]): 0.04%
Injected (Mus musculus [24]): 1.07%
Injected (Mus musculus [25]): 1%
Injected (Mus musculus [26]): 0.16%
Injected (Mus musculus [27]): 0.45%
Injected (Rattus norvegicus [28]): 0.03%
Injected (Rattus norvegicus [29]): 0.36%
Injected (Mus musculus [30]): 0.77%
Injected (Mus musculus [31]): 0.49%
Injected (Mus musculus [32]): 0.47%
Injected (Rattus norvegicus [33]): 0.09%
Injected (Mus musculus [34]): 3.22%
Injected (Mus musculus [35]): 1.79%
Injected (Mus musculus [36]): 0.13%
Injected (Mus musculus [37]): 0.38%
Injected (Rattus norvegicus [38]): 0.05%
Injected (Mus musculus [39]): 0.51%
Injected (Mus musculus [40]): 0.19%
Injected (Mus musculus [41]): 0.06%
Injected (Mus musculus [42]): 0.49%
Injected (Rattus norvegicus [43]): 0.02%
Injected (Mus musculus [44]): 15.92%
Injected (Mus musculus [45]): 1.36%
Injected (Mus musculus [46]): 0.09%
Injected (Mus musculus [47]): 0.82%
Injected (Rattus norvegicus [48]): 0.01%
Injected (Mus musculus [49]): 45.03%
Injected (Mus musculus [50]): 45.54%
Injected (Mus musculus [51]): 37.79%
Injected (Mus musculus [52]): 30.3%
Injected (Rattus norvegicus [53]): 16.44%
Injected (Mus musculus [54]): 3.35%
Injected (Mus musculus [55]): 3.36%
SMILES: O=P(O)(O)C(O)(Cc1cccc(I)c1)P(=O)(O)O
